Results from ChEMBL document CHEMBL4028818, “Tricyclic 4,4-dimethyl-3,4-dihydrochromeno[3,4-d]imidazole derivatives as microsomal prostaglandin E2 synthase-1 (mPGES-1) inhibitors: SAR and in vivo efficacy in hyperalgesia pain model” (Bioorg Med Chem Lett, 2017).

Experiments:
Cavia porcellus [1] = assay: Analgesic activity in Dunkin Hartley guinea pig hyperalgesia pain model assessed as inhibition of LPS-induced thermal hyperalgesia at 100 mg/kg, po qd administered 4 hrs prior to LPS stimulation measured after 4.5 hrs by plantar test relative to control; format: functional
Method in brief: (§1)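 LPS was injected into the guinea pig plantar to induce thermal hyperalgesia, and compound was given orally. Response is expressed as % hyperalgesia, with a saline-injected naive group as 0% and the vehicle-treated LPS group as 100%. Values are mean ± SEM, n = 8 per dose group.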

[2] = AUC (0 to 24 hrs) in Guinea pig at 100 mg/kg, po; format: ADME, organism-based, Cavia porcellus; design: time < 24 hr, dose 100 mg/kg, route oral; settings: in vivo
Method in brief: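 Single oral dose given to guinea pigs as a 0.5% methylcellulose suspension. Values are mean ± SD, n = 3.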

COX2 [3] = target: T1, COX2 (Homo sapiens, UniProt P35354); assay: Inhibition of recombinant human N-terminal His-tagged COX2 expressed in baculovirus infected Sf21 insect cells assessed as decrease in PGE2 release at 10 uM using arachidonic acid as substrate preincubated for 15 mins followed by arachidonic acid addition measured after 5 mins relative to control; settings: probe arachidonic acid
T1 sequence (P35354 whole entry): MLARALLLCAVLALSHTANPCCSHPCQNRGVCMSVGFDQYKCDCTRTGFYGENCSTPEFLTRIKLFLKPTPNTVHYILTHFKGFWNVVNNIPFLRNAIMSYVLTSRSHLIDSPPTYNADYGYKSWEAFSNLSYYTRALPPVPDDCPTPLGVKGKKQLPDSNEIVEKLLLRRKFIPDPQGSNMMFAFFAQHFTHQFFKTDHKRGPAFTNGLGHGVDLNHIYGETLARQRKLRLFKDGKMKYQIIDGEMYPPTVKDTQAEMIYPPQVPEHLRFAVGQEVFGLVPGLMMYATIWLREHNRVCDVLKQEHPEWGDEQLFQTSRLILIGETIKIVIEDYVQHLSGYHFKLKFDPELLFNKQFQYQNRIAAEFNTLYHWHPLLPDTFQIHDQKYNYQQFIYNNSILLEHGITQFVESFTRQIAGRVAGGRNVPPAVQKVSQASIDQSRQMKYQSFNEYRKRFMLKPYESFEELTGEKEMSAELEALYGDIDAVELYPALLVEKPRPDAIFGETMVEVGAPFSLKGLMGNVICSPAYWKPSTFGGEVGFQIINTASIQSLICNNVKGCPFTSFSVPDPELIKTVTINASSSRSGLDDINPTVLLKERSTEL

[4] = target: T2, Prostaglandin E synthase (Homo sapiens) (UniProt O14684); assay: Inhibition of recombinant human mPGES-1 expressed in CHO cells assessed as reduction in PGE2 formation at 1 uM using PGH2 a substrate preincubated for 10 mins followed by substrate addition measured after 1 min relative to control; format: cell-based
T2 sequence (whole entry): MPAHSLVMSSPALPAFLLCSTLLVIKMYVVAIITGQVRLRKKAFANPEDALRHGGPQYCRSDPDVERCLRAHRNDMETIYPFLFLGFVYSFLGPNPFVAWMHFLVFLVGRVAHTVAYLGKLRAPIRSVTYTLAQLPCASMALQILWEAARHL
Method in brief: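 mPGES-1 enzyme inhibition. % inhibition values are means of two experiments in duplicate. IC50 values were derived from graphs of at least two experiments in duplicate.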

Cavia porcellus [5] = assay: Analgesic activity in Dunkin Hartley guinea pig hyperalgesia pain model assessed as inhibition of LPS-induced thermal hyperalgesia at 200 mg/kg, po qd administered 4 hrs prior to LPS stimulation measured after 4.5 hrs by plantar test relative to control; format: functional; method in brief: as §1
COX2 [6] = target: T1, COX2; assay: Inhibition of recombinant human N-terminal His-tagged COX2 expressed in baculovirus infected Sf21 insect cells assessed as decrease in PGE2 release at 1 uM using arachidonic acid as substrate preincubated for 15 mins followed by arachidonic acid addition measured after 5 mins relative to control; settings: probe arachidonic acid

SMILES	inhibition in vivo at 100 mg/kg (Cavia porcellus [1]) [%]	AUC(0-t) at 24 h [2] [ng·h/mL]	inhibition at 5 min, 10 µM (COX2 [3]) [%]	inhibition [4] [%]	inhibition in vivo at 200 mg/kg (Cavia porcellus [5]) [%]	inhibition at 5 min, 1 µM (COX2 [6]) [%]
CC1(C)Oc2cc(C#Cc3cc(Cl)ccc3F)ccc2-c2[nH]c(-c3c(F)cccc3Cl)nc21	26	–	–	–	–	–
CC1(C)Oc2cc(-c3cccc(OC(F)(F)F)c3)ccc2-c2[nH]c(-c3c(F)cccc3Cl)nc21	–	13400	24.2	97.9	38	2.37
